TRPC6 act: mouse TRPC6 channel activators, primary screen, cell-based, HEK293, membrane potential dye | Short transient receptor potential channel 6 (Mus musculus), Q61143 | HEK293-TRPC6 membrane potential dye fluorescence; active compounds read high | B-score at 10 µM | actives 0.13% (n = 310,000) | AID 2550, 2010;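 active = B-score of the integrated fluorescence ratio above library mean plus 3 SD, and starting fluorescence ratio within library mean plus 5 SD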;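 also: higher score means more depolarization so channel activation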
TRPC4 act: activators of mouse TRPC4 channel, primary screen, Fluo4 calcium, HEK293 TRPC4beta/mu-opioid cells | Short transient receptor potential channel 4 (Mus musculus), Q9QUQ5 | Fluo4 calcium fluorescence; active compounds read high | B-score at 10 µM | actives 0.49% (n = 310,000) | AID 2237, 2010;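 active = B-score above 5 SD of library B-scores, and initial fluorescence ratio not above library mean plus 5 SD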;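 also: positive B-score marks a calcium rise read as TRPC4 activation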
Target sequence (Q9QUQ5 whole entry, looked up): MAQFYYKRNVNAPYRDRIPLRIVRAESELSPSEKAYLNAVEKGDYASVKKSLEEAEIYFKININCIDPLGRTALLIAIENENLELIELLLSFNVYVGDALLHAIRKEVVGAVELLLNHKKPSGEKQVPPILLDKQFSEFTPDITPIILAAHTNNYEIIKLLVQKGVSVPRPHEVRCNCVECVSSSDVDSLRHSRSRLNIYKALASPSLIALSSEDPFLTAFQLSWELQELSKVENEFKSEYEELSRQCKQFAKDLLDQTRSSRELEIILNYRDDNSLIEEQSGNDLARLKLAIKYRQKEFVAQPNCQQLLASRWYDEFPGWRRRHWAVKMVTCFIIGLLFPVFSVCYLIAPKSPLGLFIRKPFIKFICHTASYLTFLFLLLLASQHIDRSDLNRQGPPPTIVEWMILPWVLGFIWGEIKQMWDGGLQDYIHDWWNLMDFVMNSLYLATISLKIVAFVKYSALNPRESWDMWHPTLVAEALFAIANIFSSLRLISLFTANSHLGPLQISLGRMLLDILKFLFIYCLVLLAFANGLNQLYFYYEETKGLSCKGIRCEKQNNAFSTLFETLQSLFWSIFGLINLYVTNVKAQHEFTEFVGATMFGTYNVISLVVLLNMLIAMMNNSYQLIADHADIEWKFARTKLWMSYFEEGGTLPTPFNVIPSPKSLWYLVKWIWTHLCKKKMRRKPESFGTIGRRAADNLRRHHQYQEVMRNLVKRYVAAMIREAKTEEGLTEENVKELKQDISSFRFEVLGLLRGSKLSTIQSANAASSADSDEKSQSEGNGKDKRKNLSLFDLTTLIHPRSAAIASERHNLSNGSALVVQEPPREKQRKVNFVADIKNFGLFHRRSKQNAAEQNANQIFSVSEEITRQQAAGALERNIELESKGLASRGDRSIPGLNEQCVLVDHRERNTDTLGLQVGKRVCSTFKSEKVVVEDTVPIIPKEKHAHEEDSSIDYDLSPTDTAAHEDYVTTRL
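Assay system: HEK293 stable line with TRPC4beta plus mu-opioid receptor. Times: dye 45 min RT, read 110 s. Measured by: kinetic Fluo4 calcium fluorescence. Measure: B score of integrated ratio. Controls: assay buffer as low control, maximal DAMGO as high control.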
TRPC4 PAM: positive allosteric modulators of TRPC4, primary screen, cell-based, mouse TRPC4beta, HEK293 mu-opioid, Fluo-4 calcium; Short transient receptor potential channel 4 (Mus musculus), Q9QUQ5; DAMGO EC20, Fluo-4 Ca2+ flux; active compounds read high; B-score at 10 µM; actives 0.42% (n = 310,000); AID 2227, 2009;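 active = B-score of calcium response area above 5 SD of library B-scores, with initial fluorescence ratio within 5 SD of library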;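 also: B-score of integrated fluorescence ratio over time as area under calcium response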
TRPC6 inhibitor: mouse TRPC6 channel inhibitors, primary screen, cell-based, HEK293, membrane potential dye. Short transient receptor potential channel 6 (Mus musculus), Q61143. ACh-evoked depolarization; active compounds read low. B-score at 10 µM. actives 1.1% (n = 310,000). AID 2553, 2010;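 active = B-score under library mean minus 3 SD, initial fluorescence not abnormally high, positive integrated signal ratio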;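 also: B-score derived from integrated fluorescence ratio over the kinetic read; more negative B-score means stronger inhibition of depolarization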
TRPC4 block: inhibitors of mouse TRPC4 channel, primary screen, Fluo4 calcium, HEK293 TRPC4beta/mu-opioid cells. Short transient receptor potential channel 4 (Mus musculus), Q9QUQ5. DAMGO-evoked Fluo4 calcium flux; active compounds read low. B-score at 10 µM. actives 0.39% (n = 300,000);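 active = B-score over 3 SD under the library average, no early fluorescence shift, positive overall ratio signal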
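test system = HEK293 cells with stable TRPC4beta plus mu-opioid receptor expression | detection = Fluo4 Ca2+ flux fluorescence | read-out = integrated fluorescence ratio relative to baseline, converted to per-well B score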
* = called active by the depositor; i = inactive. Rows were chosen to be rich in hits. Some 2.3% of all compounds tested hit in one or more screens of this group.

SMILES | TRPC6 act | TRPC4 act | TRPC4 PAM | TRPC6 inhibitor | TRPC4 block
Oc1ccc(-c2cn3ccccc3n2)cc1O | i | i | i | i | i
CCCn1nc(C(=O)NNC(=O)CSC(C)C(=O)Nc2cc(C)on2)c2ccccc2c1=O (stereo not drawn) | i | i | i | i | i
COc1ccc(-c2nc3ccccn3c2NCc2ccc3c(c2)OCO3)cc1 | i | i | i | -5.3* | i
CCN(CC)c1ncnc2scc(C3COc4ccccc4O3)c12 (stereo not drawn) | i | i | i | i | -7*
CC1CCCC(C)N1C(=O)COC(=O)CSc1ccc(C(N)=O)cc1[N+](=O)[O-] (stereo not drawn) | i | i | i | i | i
COc1ccc(Cc2[nH]n3c(=O)c(Cl)c(C)nc3c2-c2ccccc2)cc1 | i | i | i | i | i
O=C1c2ccccc2C(=O)N1CCc1nc(-c2ccccn2)no1 | i | i | i | i | i
Cc1nc(Cl)c(C(=O)NCc2ccccc2)c(C)c1Cl | i | i | i | i | i
O=c1oc2ccccc2c(O)c1/C=C1\C=Nc2ccccc21 | i | 85* | i | i | i
COc1ccc(C(=O)CN2Cc3ccccc3C2=N)cc1 | i | i | i | i | i
CC(NC=O)c1nc2ccccc2n1CCc1ccccc1 (stereo not drawn) | i | i | i | i | i
COc1ccc(/C=C(\NC(=O)c2ccco2)C(=O)Nc2ccc(C(C)=O)cc2)cc1 | i | i | i | i | i
CCOc1ccccc1CN1CCNC(=O)C1CC(=O)N(C)CCc1ccccn1 (stereo not drawn) | i | 153* | i | i | i
CN(C)C(CNC(=O)c1oc2ccccc2c1CSc1ncn[nH]1)c1ccco1 (stereo not drawn) | i | i | i | i | -7*
O=c1c2ccccc2[nH]c(=S)n1Cc1cccnc1 | i | 45* | i | i | -6*
CN(C)CCOC(=O)c1cccc(Br)c1 | i | 44* | 10* | i | i
c1ccc(CNc2nc(-c3cccs3)nc3ccccc23)nc1 | i | i | i | i | -6*
CCOC(=O)CC(NC(=O)c1cc2cccc(OC)c2oc1=O)c1cccc([N+](=O)[O-])c1 (stereo not drawn) | i | i | i | i | i
Clc1ccc2nc(CN3CCCc4ccccc43)cn2c1 | i | i | 21* | i | i
COc1ccc(N2CCN(C(CNC(=O)CC(C)(C)C)c3ccc4c(c3)OCO4)CC2)cc1 (stereo not drawn) | i | i | i | i | i
CN(C)CCCCOc1cccc(Br)c1 | i | i | 20* | i | i
Cc1cc(Cl)c(Cl)cc1S(=O)(=O)NCCCn1ccnc1 | i | i | 11* | i | i
Cc1cc(NC(=O)C(C)SCC(=O)O)no1 (stereo not drawn) | i | i | i | i | i
Cn1c(NCc2ccccc2Cl)nc2ccccc21 | i | i | i | i | i
Cc1ccc(-c2nn(-c3ccccc3)cc2CO)cc1 | i | i | i | i | i
CCOC(=O)C(CCCCOc1cccc(CC)c1)C(=O)OCC | i | i | i | i | i
